According to ChEMBL document CHEMBL1154829, “Iridoids from Fraxinus excelsior with adipocyte differentiation-inhibitory and PPARalpha activation activity” (2010):
Activity calls are given as the source filed them. No cut-off for these calls is given here.

How the values were obtained:
[1] = target: T1, Solute carrier family 2, facilitated glucose transporter member 4 (Homo sapiens) (UniProt P14672); assay: Stimulation of GLUT4 glucose transport
T1 sequence (whole entry): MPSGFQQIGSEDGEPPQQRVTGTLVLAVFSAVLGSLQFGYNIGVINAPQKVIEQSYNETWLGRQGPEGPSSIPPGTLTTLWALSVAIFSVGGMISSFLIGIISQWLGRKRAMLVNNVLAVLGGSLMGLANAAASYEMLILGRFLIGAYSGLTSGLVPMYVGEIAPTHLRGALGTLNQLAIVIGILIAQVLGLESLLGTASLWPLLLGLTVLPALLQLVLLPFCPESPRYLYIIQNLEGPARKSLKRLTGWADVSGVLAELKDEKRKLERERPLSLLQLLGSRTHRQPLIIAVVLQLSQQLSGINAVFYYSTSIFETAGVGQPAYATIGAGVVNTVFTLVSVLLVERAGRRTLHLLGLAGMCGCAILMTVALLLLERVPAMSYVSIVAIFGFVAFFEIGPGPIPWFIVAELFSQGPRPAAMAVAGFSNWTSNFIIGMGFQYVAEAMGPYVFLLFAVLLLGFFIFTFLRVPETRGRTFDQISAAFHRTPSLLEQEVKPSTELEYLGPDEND

[2] = tested on: 3T3-L1; assay: Inhibition of adipocyte differentiation in mouse 3T3L1 cells assessed as inhibition of 2 deoxy-D[3H]glucose uptake at 0.1 mg/ml […] by scintillation counter relative to control; assay type: functional
[3] = tested on: 3T3-L1; assay: Inhibition of adipocyte differentiation in mouse 3T3L1 cells assessed as inhibition of 2 deoxy-D[3H]glucose uptake at 0.05 mg/ml […] by scintillation counter relative to control; assay type: functional
[4] = tested on: 3T3-L1; assay: Inhibition of adipocyte differentiation in mouse 3T3L1 cells assessed as inhibition of 2 deoxy-D[3H]glucose uptake at 0.01 mg/ml […] by scintillation counter relative to control; assay type: functional
[5] = target: T2, Peroxisome proliferator-activated receptor alpha (Homo sapiens) (UniProt Q07869); assay: Activation of PPARalpha transfected into HEK cells at 100 uM by luciferase assay; assay type: cell-based; details: HEK293
T2 sequence (whole entry): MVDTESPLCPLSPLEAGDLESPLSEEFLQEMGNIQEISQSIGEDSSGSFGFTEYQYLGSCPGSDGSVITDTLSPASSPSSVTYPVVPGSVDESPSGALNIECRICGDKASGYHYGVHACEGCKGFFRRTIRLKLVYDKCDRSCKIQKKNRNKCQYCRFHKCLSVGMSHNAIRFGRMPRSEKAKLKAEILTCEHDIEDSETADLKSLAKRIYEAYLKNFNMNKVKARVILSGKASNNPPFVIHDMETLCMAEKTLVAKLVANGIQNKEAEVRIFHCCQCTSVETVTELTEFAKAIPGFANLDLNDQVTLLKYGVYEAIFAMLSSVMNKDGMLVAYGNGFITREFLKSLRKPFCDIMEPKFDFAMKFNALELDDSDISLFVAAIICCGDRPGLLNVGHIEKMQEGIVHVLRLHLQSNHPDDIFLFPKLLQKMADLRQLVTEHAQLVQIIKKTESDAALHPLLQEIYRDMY
How it was run: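 HEK cells in DMEM with 10% FBS, 1% penicillin-streptomycin and 2 mM L-glutamine at 37 °C, 5% CO2. Seeded at 80 000/well 24 h before PEI transfection (1 µg plasmid, 4 h). Compounds dissolved in DMSO and added in supplemented DMEM for 48 h. Lysate luciferase read by luminometer, normalized to β-gal, relative to DMSO control. Three independent runs; mean ± SD.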

[6] = tested on: 3T3-L1; assay: Inhibition of adipocyte differentiation in mouse 3T3L1 cells assessed as inhibition of 2 deoxy-D[3H]glucose uptake at 1 mg/ml […] by scintillation counter relative to control; assay type: functional
[7] = tested on: 3T3-L1; assay: Inhibition of adipocyte differentiation in mouse 3T3L1 cells assessed as inhibition of 2 deoxy-D[3H]glucose uptake at 0.2 mg/ml […] by scintillation counter relative to control; assay type: functional
[8] = tested on: 3T3-L1; assay: Inhibition of adipocyte differentiation in mouse 3T3L1 cells assessed as inhibition of 2 deoxy-D[3H]glucose uptake at 0.5 mg/ml after 15 mins by scintillation counter relative to control; assay type: functional

SMILES | activation [1] | inhibition at 100 µg/mL [2] [%] | inhibition at 50 µg/mL [3] [%] | inhibition at 10 µg/mL [4] [%] | Activity [5] [%] | inhibition at 1000 µg/mL [6] [%] | inhibition at 200 µg/mL [7] [%] | inhibition at 500 µg/mL [8] [%]
C/C=C1\[C@H](O[C@@H]2O[C@H](CO)[C@@H](O)[C@H](O)[C@H]2O)OC=C(C(=O)OC)[C@H]1CC(=O)O | inactive | -85.2 | -34.8 | -7.9 | – | – | – | –
C/C=C1\[C@H](O[C@@H]2O[C@H](CO)[C@@H](O)[C@H](O)[C@H]2O)OC=C(C(=O)OC)[C@H]1CC(=O)OC [OLEOSIDE DIMETHYL ESTER] | inactive | -81 | -7.3 | 78.2 | 27.9 | – | – | –
C/C=C1/[C@H](O[C@@H]2O[C@H](CO[C@@H]3O[C@H](CO)[C@@H](O)[C@H](O)[C@H]3O)[C@@H](O)[C@H](O)[C@H]2O)OC=C(C(=O)OC)[C@H]1CC(=O)OCCc1ccc(O)cc1 [EXCELSIDE B] | inactive | – | -16.7 | – | 24.8 | -24.3 | -30.8 | -22.7
C/C=C1/[C@H](O[C@@H]2O[C@H](CO[C@@H]3O[C@H](CO)[C@@H](O)[C@H](O)[C@H]3O)[C@@H](O)[C@H](O)[C@H]2O)OC=C(C(=O)OC)[C@H]1CC(=O)OC [EXCELSIDE A] | inactive | -16.6 | 30.9 | 102 | – | – | – | –
O=C(O)C1CN2C(N1)[C@H](O)[C@@H](O)[C@H](O)[C@H]2CO (stereo partly drawn) | inactive | – | 2.3 | – | 21 | -2.1 | -8.3 | -10.4
C/C=C1\C(CC(=O)OC[C@H]2O[C@@H](OCCc3ccc(O)cc3)[C@H](O)[C@@H](O)[C@@H]2O)C(C(=O)OC)=CO[C@H]1O[C@@H]1O[C@H](CO)[C@@H](O)[C@H](O)[C@H]1O (stereo partly drawn) [NUZHENIDE] | inactive | – | -15.2 | – | 12.2 | -38.2 | -28.3 | -27.9
C/C=C1/[C@H](O[C@@H]2O[C@H](CO)[C@@H](O)[C@H](O[C@@H]3O[C@H](CO)[C@@H](O)[C@H](O)[C@H]3O)[C@H]2O)OC=C(C(=O)OC)[C@H]1CC(=O)Oc1ccc(CCO)cc1 | – | -49.7 | -17.1 | 77.6 | – | – | – | –
C/C=C1/[C@H](O[C@@H]2O[C@H](CO)[C@@H](O)[C@H](O)[C@H]2O)OC=C(C(=O)OC)[C@H]1CC(=O)OCCc1ccc(O)cc1 [LIGSTROSIDE] | inactive | -9.8 | -76.4 | -9.3 | – | – | – | –
